In the RNAGym collection of RNA variant scans (doi:10.1126/science.aae0568):
Fewer inactive variants are shown than the library holds.

B1: tRNA (parent)
chain: GUUCCGUUGGCGUAAUGGUAACGCGUCUCCCUCCUAAGGAGAAGACUGCGGGUUCGAGUCCCGUACGGAACG

Variants of: B1
Experiment: yeast fitness relative to wild type (ratio to wild type); higher = fitter; tRNA-Arg(CCU), competitive growth, 37 C, YPD
Summary of the method: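 The tRNA-Arg(CCU) gene variants were made by chemical synthesis with a 3% per-site mutation rate at 69 sites and inserted at the native genomic locus of Saccharomyces cerevisiae. After pooling, the strains were competed in YPD at 37°C for 24 hours in six parallel replicates. Gene amplicons from the start population and each end population were read by 100-nucleotide paired-end sequencing, and Darwinian fitness relative to wild type was taken from genotype frequency changes. Genotypes needed ≥ 100 starting reads, and estimates < 0.5 were set to 0.5.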

With A20G A37U C60A as the variant, how does the yeast fitness read?
Its yeast fitness is 0.626.

For G9U C33U A43U U59G, which yeast fitness is on record?
The yeast fitness was 0.676.

Which yeast fitness does the source give for C4U C29A A36C A40U G51A here?
Its yeast fitness is 0.588.

For C5G G10C U47A A70G, which yeast fitness is on record?
The yeast fitness was no more than 0.5.

Which yeast fitness does the source give for U3G A21G C62U here?
The yeast fitness was 0.538.

For U28G G50C, which yeast fitness is on record?
Its yeast fitness is 0.637.

Which yeast fitness does the source give for U13C A14G A42C C62G here?
The yeast fitness was no more than 0.5.

With G23C G51A as the variant, how does the yeast fitness read?
The yeast fitness was 0.671.

With A37C C46U as the variant, how does the yeast fitness read?
Its yeast fitness is 0.946.

For U8A A37C, which yeast fitness is on record?
Its yeast fitness is 0.679.

For U32G G48A, which yeast fitness is on record?
The yeast fitness was 0.616.

Which yeast fitness does the source give for G12A U19C G23A U32C A43C here?
The yeast fitness was no more than 0.5.

With G6A G39A G41A A65G as the variant, how does the yeast fitness read?
Its yeast fitness is 0.613.

With C33G A36G G39C G67U as the variant, how does the yeast fitness read?
The yeast fitness was no more than 0.5.

With C49A C61U A65G as the variant, how does the yeast fitness read?
The yeast fitness was 0.568.

Which yeast fitness does the source give for C4U G10A G51C U59G here?
Its yeast fitness is no more than 0.5.

With C4G U19A C31G as the variant, how does the yeast fitness read?
The yeast fitness was no more than 0.5.

Which yeast fitness does the source give for G9A C29A here?
Its yeast fitness is 0.735.

Which yeast fitness does the source give for A42C G51C here?
The yeast fitness was 0.553.

Which yeast fitness does the source give for U13A G50U here?
The yeast fitness was 0.838.

With C31G G52C as the variant, how does the yeast fitness read?
The yeast fitness was 0.531.

For C11U G12A A15C C31A G51A C66U, which yeast fitness is on record?
The yeast fitness was 0.594.

Which yeast fitness does the source give for A20U A43G A65C here?
The yeast fitness was no more than 0.5.

For U3C A14C A20C, which yeast fitness is on record?
The yeast fitness was no more than 0.5.

Which yeast fitness does the source give for C11U G17A C34U C55G here?
The yeast fitness was no more than 0.5.

Which yeast fitness does the source give for C4G C5U A42G G67A here?
Its yeast fitness is no more than 0.5.

Which yeast fitness does the source give for G6U A21G A70G here?
Its yeast fitness is 0.562.

With G23A C30G C33G A36U C46G C55G C61U as the variant, how does the yeast fitness read?
The yeast fitness was 0.567.

For G12A G52A U59C, which yeast fitness is on record?
Its yeast fitness is no more than 0.5.

Which yeast fitness does the source give for G25A G51C C66U here?
Its yeast fitness is no more than 0.5.

For U16C C33U C60U G67C, which yeast fitness is on record?
The yeast fitness was no more than 0.5.

With C5G A20U A37G as the variant, how does the yeast fitness read?
Its yeast fitness is no more than 0.5.

With U2C U13C A20G U28C A40G as the variant, how does the yeast fitness read?
Its yeast fitness is 0.679.

With U7G C30A C55A as the variant, how does the yeast fitness read?
Its yeast fitness is no more than 0.5.

Which yeast fitness does the source give for A43C C49U C66U here?
The yeast fitness was 0.718.

With C5A G52A G68A as the variant, how does the yeast fitness read?
The yeast fitness was no more than 0.5.

Which yeast fitness does the source give for C4U A36G here?
The yeast fitness was 1.02.

Which yeast fitness does the source give for C4U A36U here?
The yeast fitness was 0.82.

Which yeast fitness does the source give for U2A C60G A70U here?
Its yeast fitness is no more than 0.5.

For U3G A21C C46U, which yeast fitness is on record?
The yeast fitness was 0.505.

With C22U A36G G51A C66U as the variant, how does the yeast fitness read?
The yeast fitness was 0.588.

Which yeast fitness does the source give for C5G U7G G38A A40C G56A C60U C61G here?
Its yeast fitness is no more than 0.5.

Which yeast fitness does the source give for U35A U59G here?
Its yeast fitness is 0.62.

For A15U A45G, which yeast fitness is on record?
Its yeast fitness is 0.732.

For A45C C55U G67C, which yeast fitness is on record?
The yeast fitness was no more than 0.5.

With U8C U26G C33G A37C U54A as the variant, how does the yeast fitness read?
The yeast fitness was no more than 0.5.

For U32C C66U G68C, which yeast fitness is on record?
The yeast fitness was 0.554.

For G25C G38A A65G, which yeast fitness is on record?
The yeast fitness was 1.04.

Which yeast fitness does the source give for U32C A42G here?
Its yeast fitness is 0.861.

For A21G A36G A42U A57G, which yeast fitness is on record?
Its yeast fitness is no more than 0.5.

For U7G A15C U16A C33G A69C, which yeast fitness is on record?
Its yeast fitness is no more than 0.5.

For G6C A70G, which yeast fitness is on record?
The yeast fitness was 0.948.

With U59C C61G as the variant, how does the yeast fitness read?
The yeast fitness was 0.588.

Which yeast fitness does the source give for U53G G56C C60A here?
Its yeast fitness is no more than 0.5.

For A15C G44A, which yeast fitness is on record?
The yeast fitness was 0.707.

Which yeast fitness does the source give for G10A U13G A43U U53C here?
The yeast fitness was no more than 0.5.

With A42G U54A as the variant, how does the yeast fitness read?
The yeast fitness was 0.612.

For C11G C24G A42U, which yeast fitness is on record?
The yeast fitness was no more than 0.5.

For U16C C34A G39C G52A G58A, which yeast fitness is on record?
Its yeast fitness is no more than 0.5.

With U7G U8A A14G C62U A65U as the variant, how does the yeast fitness read?
The yeast fitness was no more than 0.5.

For U7G C34G, which yeast fitness is on record?
Its yeast fitness is 0.649.

For C4A C24G G41U, which yeast fitness is on record?
The yeast fitness was no more than 0.5.

Which yeast fitness does the source give for C24G U32A A43G G50A here?
Its yeast fitness is no more than 0.5.

With C49G G68C as the variant, how does the yeast fitness read?
Its yeast fitness is 0.704.

With C11U C30A U47A as the variant, how does the yeast fitness read?
Its yeast fitness is 0.57.

For G12A A15G G44C U59A, which yeast fitness is on record?
The yeast fitness was no more than 0.5.

Which yeast fitness does the source give for C22G G67C here?
Its yeast fitness is 0.97.

Which yeast fitness does the source give for G6A G58C here?
Its yeast fitness is 1.08.

Which yeast fitness does the source give for C5U C22G C29A A45U C55U here?
The yeast fitness was no more than 0.5.

With C11A C27G G67C as the variant, how does the yeast fitness read?
Its yeast fitness is no more than 0.5.

Which yeast fitness does the source give for A21G A65C here?
Its yeast fitness is 0.924.

Which yeast fitness does the source give for A21G A65U here?
Its yeast fitness is 0.848.

For C31A U59C, which yeast fitness is on record?
Its yeast fitness is 0.767.

Which yeast fitness does the source give for C4G A20U A57U here?
Its yeast fitness is no more than 0.5.

For C11U A45G G58A A65G, which yeast fitness is on record?
Its yeast fitness is 1.11.

With C4A A43C G58A as the variant, how does the yeast fitness read?
The yeast fitness was 0.588.

For U2C C11G C24A C55A, which yeast fitness is on record?
Its yeast fitness is 0.786.

Which yeast fitness does the source give for G41A A43C here?
Its yeast fitness is 0.843.

For C11A A42C A65U C66U, which yeast fitness is on record?
The yeast fitness was 0.623.

For U13A U16A U54A, which yeast fitness is on record?
The yeast fitness was 0.505.

Which yeast fitness does the source give for A14C U47C A70U here?
The yeast fitness was 0.614.

With U8C G18C C33U A65C A69C as the variant, how does the yeast fitness read?
The yeast fitness was 0.549.

Which yeast fitness does the source give for C5G U16A A21C A37C G68A here?
The yeast fitness was no more than 0.5.

With U32A G58A A70C as the variant, how does the yeast fitness read?
The yeast fitness was 0.513.
